Reference: ChEMBL document CHEMBL1124334, “Hypolipidemic 2-[4-(1,1-dimethylethyl)phenyl]-4H-3,1-benzoxazin-4-ones. Structure-activity relationships of a novel series of high-density lipoprotein elevators” (1989)

What was measured:
Type in all cases: functional
[1] = system: Rattus norvegicus; test: The compound was tested for % change in plasma HDL cholesterol in cholesterol-fed rats at 200 mg/kg dose given in a period of 3 days;
Procedure, shortened: (§1)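 Young male Wistar rats (120–150 g), groups of eight, fed ad libitum rodent diet with 0.5% w/w cholesterol and 0.25% cholic acid for 10 days. Compound suspended in 0.5% w/w tragacanth mucilage and given daily by stomach tube over the final 3 days; controls got vehicle. After overnight starvation, rats were killed 3 h post final dose and cardiac blood taken into heparin.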

[2] = system: Rattus norvegicus; test: Percent change in plasma total cholesterol in cholesterol-fed rats at 200 mg/kg dose given in a period of 3 days; procedure, shortened: as §1
[3] = system: Rattus norvegicus; test: Percent change in plasma triglycerides in cholesterol-fed rats at 200 mg/kg dose given in a period of 3 days; procedure, shortened: as §1
[4] = organism: Rattus norvegicus; test: Change in plasma total cholesterol in normocholesterolemic rats at 0.2 % composition of dose with diet given in a period of 3 days.
Procedure, shortened: (§2)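 Young male Wistar rats (120–150 g) fed basal powdered rodent diet ad libitum, with compound mixed into the diet at 0.2% w/w for 3 or 7 days. Plasma triglyceride and total cholesterol were then measured by standard enzymatic methods. Results are % change relative to controls.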

[5] = system: Rattus norvegicus; test: Ratio of plasma HDL cholesterol/total cholesterol at 200 g/kg for 3 days; conditions: in the assay text read “200 mg/kg” for “200 g/kg”; procedure, shortened: as §1
[6] = organism: Rattus norvegicus; test: Change in plasma triglycerides in normocholesterolemic rats at 0.2 % composition of dose with diet given in a period of 3 days.; procedure, shortened: as §2
[7] = system: Rattus norvegicus; test: Percent change in plasma HDL cholesterol in cholesterol-fed rats at 200 mg/kg dose given in a period of 3 days; procedure, shortened: as §1
[8] = organism: Rattus norvegicus; test: The compound was tested for % change in plasma triglycerides in normocholesterolemic rats at 0.2 % composition of dose with diet given in a period of 3 days; procedure, shortened: as §2
[9] = Ratio of plasma HDL cholesterol/total cholesterol at 25 mg/kg for 3 days; procedure, shortened: as §1
[10] = system: Rattus norvegicus; test: The compound was tested for % change in plasma HDL cholesterol in cholesterol-fed rats at 50 mg/kg dose given in a period of 3 days; procedure, shortened: as §1
[11] = Ratio of plasma HDL cholesterol/total cholesterol at 200 mg/kg for 3 days; procedure, shortened: as §1
[12] = system: Rattus norvegicus; test: % change in plasma triglycerides in cholesterol-fed rats at 100 mg/kg dose given in a period of 3 days administered orally; conditions: route oral; procedure, shortened: as §1
[13] = system: Rattus norvegicus; test: The compound was tested for % change in plasma triglycerides in cholesterol-fed rats at 50 mg/kg dose given in a period of 3 days; procedure, shortened: as §1
[14] = system: Rattus norvegicus; test: The compound was tested for % change in plasma total cholesterol in cholesterol-fed rats at 25 mg/kg dose given in a period of 3 days; procedure, shortened: as §1
[15] = Ratio of plasma HDL cholesterol/total cholesterol at 100 mg/kg for 3 days; procedure, shortened: as §1
[16] = organism: Rattus norvegicus; test: The compound was tested for % change in plasma total cholesterol in normocholesterolemic rats at 0.2 % composition of dose with diet given in a period of 7 days; procedure, shortened: as §2
[17] = system: Rattus norvegicus; test: The compound was tested for % change in plasma total cholesterol in cholesterol-fed rats at 50 mg/kg dose given in a period of 3 days; procedure, shortened: as §1
[18] = Ratio of plasma HDL cholesterol/total cholesterol at 50 mg/kg for 3 days; procedure, shortened: as §1
[19] = organism: Rattus norvegicus; test: The compound was tested for % change in plasma triglycerides in normocholesterolemic rats at 0.2 % composition of dose with diet given in a period of 7 days; procedure, shortened: as §2
[20] = system: Rattus norvegicus; test: The compound was tested for % change in plasma total cholesterol in cholesterol-fed rats at 100 mg/kg dose given in a period of 3 days; procedure, shortened: as §1
[21] = system: Rattus norvegicus; test: The compound was tested for % change in plasma HDL cholesterol in cholesterol-fed rats at 100 mg/kg dose given in a period of 3 days; procedure, shortened: as §1
[22] = system: Rattus norvegicus; test: The compound was tested for % change in plasma triglycerides in cholesterol-fed rats at 25 mg/kg dose given in a period of 3 days; procedure, shortened: as §1
[23] = system: Rattus norvegicus; test: The compound was tested for % change in plasma HDL cholesterol in cholesterol-fed rats at 25 mg/kg dose given in a period of 3 days; procedure, shortened: as §1

In the case of CC(C)(C)c1ccc(C(=O)Nc2ccc(Br)cc2C(=O)[O-])cc1.[Na+], the Change [1] was 57%, the Change [2] was -7% and the Change [3] was 15%. The Change [4] was -42%, the “Change in HDL/total cholesterol ratio” value [5] was 64 and the Change [6] was -18%.

Compound Cc1ccc2nc(-c3ccc(CC(C)(C)C)cc3)oc(=O)c2c1 has a Change [7] of 28%, a Change [2] of -12% and a Change [3] of 23%. For the same compound, the Change [4] was -10%, the Change [8] was 16% and the Ratio ([9]; dose 200 mg/kg, in the assay text read “200 mg/kg” for “25 mg/kg”) was 50.

Cc1ccc2nc(-c3ccc(C(C)(C)C)cc3)oc(=O)c2c1 gave a Change [10] of 31%, a Ratio [11] of 92 and a Change [12] of -18%. For the same compound, the Change [13] was 21%, the Change [14] was -5% and the Change [7] was 50%. For the same compound, the Ratio [15] was 65, the Change [16] was -15% and the Change [17] was -19%. The Ratio [18] was 56, the Change [2] was -27% and the Change [3] was -17%. It also gave a Change [19] of -33%, a Change [20] of -34% and a Ratio ([9]; dose 25 mg/kg) of 31. The Change [21] was 15%, the Change [22] was -1% and the Change [23] was 30%.
